Source: ChEMBL document CHEMBL1126622, “2-substituted 1,2-dihydro-3H-dibenz[de,h]isoquinoline-1,3-diones. A new class of antitumor agent” (J Med Chem, 1993)

What was measured:
L1210 [1] = assay: Tested against L1210 resistant murine leukemia cells by MTT tetrazolium dye assay; format: functional, cell-based; conditions: Mus musculus
Summary of the method: (§1)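 Suspension L1210 cells (drug-sensitive and multidrug-resistant lines), 50 000/well, drug added day 2 from DMSO stock serially diluted in PBS pH 7.4, 10^1–10^-5 μg/mL in half-log steps, final DMSO ≤0.1%; continuous 6-day exposure at 37 °C, 5% CO2; MTT added 4 h, formazan dissolved in DMSO, A570; percent of untreated control; six wells per concentration, IC50s averaged.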

L1210 [2] = assay: Tested against L1210 sensitive murine leukemia cells by MTT tetrazolium dye assay; format: functional, cell-based; conditions: Mus musculus; summary of the method: as §1
OVCAR-3 = assay: Tested against OVCAR-3 human ovarian cancer cells by sulforhodamine B (SRB) assay; format: functional, cell-based
Summary of the method: (§2)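 Adherent UACC375 melanoma and OVCAR3 ovarian cells, SRB assay: plating and dosing as for MTT (50 000/well, 10^1–10^-5 μg/mL half-log, DMSO ≤0.1%), 8-day exposure; fixed with 10% TCA 1 h at 4 °C, stained 30 min with 0.4% SRB in 1% acetic acid, dye dissolved in 10 mM Tris base pH 10.5, OD 564 nm; six wells per concentration, IC50s averaged.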

[3] = Tested against UACC375 human melanoma cancer cells by sulforhodamine B (SRB) assay; format: functional, cell-based; conditions: Cancer cell lines; summary of the method: as §2
[4] = Average mean for IC50 values in the four cell lines (UACC375,OVCAR3,L1210 sensitive,L1210 resistant); format: functional; parameters: unit not given here
Summary of the method: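 Mean of the IC50 values from the four tumor lines: UACC375 and OVCAR3 by SRB (8-day exposure), sensitive and resistant L1210 by MTT (6-day continuous exposure).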

[5] = Acid dissociation constant was determined; format: ADME
Summary of the method: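 Hydrochloride salt (0.165 mmol) dissolved in 0.982 N HCl to give 1 mequiv acid beyond amine protonation; stirred and titrated with 0.926 N NaOH with pH-meter monitoring.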

L1210 [6] = assay: Tested for percent increase in life span in L1210 leukemia cells after intraperitoneal dose of 30 mg/kg in mice; format: functional; conditions: Mus musculus, L1210, ip
Summary of the method: (§3)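 Standard NCI protocol: leukemia cells implanted intraperitoneally, with drug given ip on days 1, 5 and 9. Read-out is percent increase in life span, 100 × (treated life span − control life span)/control life span.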

L1210 [7] = assay: Tested for percent increase in life span in L1210 leukemia cells after intraperitoneal dose of 45 mg/kg in mice; format: functional; conditions: Mus musculus, L1210, ip; summary of the method: as §3
[8] = Tested for in vitro for cardiotoxicity by performing neonatal rat heart myocyte assay method; format: functional
Summary of the method: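 Neonatal rat heart myocytes exposed to drug for 1 h; cytotoxicity read as cellular ATP/protein ratio relative to untreated controls; IC50 is the 1-h concentration halving this ratio.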

[9] = The quotient of the IC50 is the myocytes divided by the mean IC50 in the four cell lines (UACC375,OVCAR3,L1210 sensitive,L1210 resistant); format: ADME; conditions: read-out: Toxicity ratio
Summary of the method: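 Ratio of the myocyte IC50 (1-h exposure, ATP/protein ratio read-out) to the mean tumor-cell IC50 across the four lines, UACC375 and OVCAR3 by SRB, sensitive and resistant L1210 by MTT.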

B16 [10] = assay: Tested for percent tumor growth inhibition in B16 melanoma cells after intraperitoneal dose of 30 mg/kg in mice; conditions: Mus musculus, B16, ip; read-out: TGI
COLO 480 = assay: Tested against human colon carcinoma COLO 480 cell line in vitro; format: functional, cell-based
Summary of the method: (§4)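 Human colon carcinoma lines, MTT assay: 50 000 cells/well, drug added day 2 (DMSO stock diluted in PBS pH 7.4, 10^1–10^-5 μg/mL half-log steps, final DMSO ≤0.1%), 6-day exposure at 37 °C, 5% CO2; MTT 4 h, formazan in DMSO read at 570 nm vs untreated control; six wells per concentration, IC50 averaged.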

COLO 205 = assay: Tested against human colon carcinoma COLO 205 cell line in vitro; format: functional, cell-based; summary of the method: as §4
HCT-15 = assay: Tested against human colon carcinoma HCT 15 cell line in vitro; format: functional, cell-based; summary of the method: as §4
HT-29 = assay: Tested against human colon carcinoma HT 29 cell line in vitro; format: functional, cell-based; summary of the method: as §4
L1210 [11] = assay: Tested for percent increase in life span in L1210 leukemia cells after intraperitoneal dose of 15 mg/kg in mice; format: functional; conditions: Mus musculus, L1210, ip; summary of the method: as §3
L1210 [12] = assay: Tested for percent increase in life span in L1210 leukemia cells after intraperitoneal dose of 5 mg/kg in mice; format: functional; conditions: Mus musculus, L1210, ip
Summary of the method: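 Standard NCI protocol: leukemia cells implanted intraperitoneally, with drug given ip once daily on days 1–5. Read-out is percent increase in life span, 100 × (treated life span − control life span)/control life span.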

LoVo = assay: Tested against human colon carcinoma LoVo cell line in vitro; format: functional, cell-based; summary of the method: as §4
B16 [13] = assay: Tested for percent tumor growth inhibition in B16 melanoma cells after intraperitoneal dose of 15 mg/kg in mice; conditions: Mus musculus, B16, ip; read-out: TGI

SMILES | IC50 (L1210 [1]) [µM] | IC50 (L1210 [2]) [µM] | IC50 (OVCAR-3) [µM] | IC50 [3] [µM] | Average [4] | pKa [5] | ILS at 30 mg/kg (L1210 [6]) [%] | ILS at 45 mg/kg (L1210 [7]) [%] | IC50 [8] [µM] | selectivity ratio [9] | inhibition in vivo at 30 mg/kg (B16 [10]) [%] | IC50 (COLO 480) [µM] | IC50 (COLO 205) [µM] | IC50 (HCT-15) [µM] | IC50 (HT-29) [µM] | ILS at 15 mg/kg (L1210 [11]) [%] | ILS at 5 mg/kg (L1210 [12]) [%] | IC50 (LoVo) [µM] | inhibition in vivo at 15 mg/kg (B16 [13]) [%]
O=C1c2cccc3cc4ccccc4c(c23)C(=O)N1N1CC1 | 0.791 | 0.791 | 7.91 | 2.53 | 3006 | – | – | – | – | – | – | – | – | – | – | – | – | – | –
CN(C)CCN1C(=O)c2cccc3cc(N)cc(c23)C1=O [AMONAFIDE] | 0.625 | 0.625 | 2.18 | 2.03 | 1365 | 7.3 | 45 | 87.5 | 48.4 | 36 | 23 | – | – | – | – | – | – | – | –
CCN1CCCC(N2C(=O)c3cccc4cc5ccccc5c(c34)C2=O)C1 (stereo not drawn) | 0.609 | 0.635 | 1.19 | 1.65 | 1020 | – | – | – | 8.76 | 8.3 | – | – | – | – | – | – | – | – | –
O=C1c2cccc3cc4ccccc4c(c23)C(=O)N1c1cccnc1 | 0.554 | 0.544 | 1.94 | 2.49 | 1380 | – | – | – | > 25 | > 20 | – | – | – | – | – | – | – | – | –
O=C1c2cccc3cc4ccccc4c(c23)C(=O)N1CCN1CCNCC1 | 0.463 | 0.174 | 1.97 | 0.463 | 767 | – | – | – | 6.71 | 8.8 | – | – | – | – | – | – | – | – | –
O=C1c2cccc3cc4ccccc4c(c23)C(=O)N1Cc1cccnc1 | 2.67 | 1.87 | 8.02 | 11.4 | 5983 | – | – | – | > 25 | > 4 | – | – | – | – | – | – | – | – | –
CNCCN1C(=O)c2cccc3cc4ccccc4c(c23)C1=O | 0.0206 | 0.01 | 0.044 | 0.059 | 33 | – | – | – | 7.06 | 211 | – | – | – | – | – | – | – | – | –
CN(C)CCN1C(=O)c2cccc3cc4ccccc4c(c23)C1=O [AZONAFIDE] | 0.007 | 0.007 | 0.057 | 0.071 | 36 | 7.3 | 62.5 | 79 | 1.98 | 56 | – | 0.003 | 0.036 | 0.008 | 0.063 | 25 | 90 | 0.006 | 74
O=C1c2cccc3cc4ccccc4c(c23)C(=O)N1CCc1ccccn1 | 15.5 | 6.44 | 3.87 | 6.44 | 8054 | 5.4 | – | – | > 25 | > 3 | – | – | – | – | – | – | – | – | –
O=C1c2cccc3cc4ccccc4c(c23)C(=O)N1CCCN(CCO)CCO | 0.142 | 0.076 | 0.163 | 0.217 | 150 | – | – | – | 8.91 | 60 | – | – | – | – | – | – | – | – | –

Further compounds by falling IC50 (L1210 [1]), results first:

IC50 (L1210 [1]) [µM] | IC50 (L1210 [2]) [µM] | IC50 (OVCAR-3) [µM] | SMILES | IC50 [3] [µM] | Average [4] | pKa [5] | ILS at 30 mg/kg (L1210 [6]) [%] | ILS at 45 mg/kg (L1210 [7]) [%] | IC50 [8] [µM] | selectivity ratio [9] | inhibition in vivo at 30 mg/kg (B16 [10]) [%] | IC50 (COLO 480) [µM] | IC50 (COLO 205) [µM] | IC50 (HCT-15) [µM] | IC50 (HT-29) [µM] | ILS at 15 mg/kg (L1210 [11]) [%] | ILS at 5 mg/kg (L1210 [12]) [%] | IC50 (LoVo) [µM] | inhibition in vivo at 15 mg/kg (B16 [13]) [%]
26.7 | 26.7 | 17.4 | O=C1c2cccc3cc4ccccc4c(c23)C(=O)N1Cc1ccccn1 | 12 | 20722 | – | – | – | > 25 | > 1 | – | – | – | – | – | – | – | – | –
1.79 | 0.187 | 16.2 | CN(C)c1ccc(N2C(=O)c3cccc4cc5ccccc5c(c34)C2=O)cc1 | 4.98 | 4537 | – | – | – | 37.3 | 8 | – | – | – | – | – | – | – | – | –
0.512 | 0.512 | 0.639 | O=C1c2cccc3cc4ccccc4c(c23)C(=O)N1CCN1CCOCC1 | 0.511 | 544 | – | – | – | > 25 | > 50 | – | – | – | – | – | – | – | – | –
0.148 | 0.207 | 2.43 | O=C1c2cccc3cc4ccccc4c(c23)C(=O)N1c1ncc[nH]1 | 1.62 | 1103 | – | – | – | – | – | – | – | – | – | – | – | – | – | –
0.082 | 0.054 | 0.462 | CN(C)CCCN1C(=O)c2cccc3cc4ccccc4c(c23)C1=O | 0.245 | 211 | 7.3 | – | – | 11.4 | 113 | – | – | – | – | – | – | – | – | –
0.056 | 0.051 | 0.203 | CN1CCCC1CCN1C(=O)c2cccc3cc4ccccc4c(c23)C1=O (stereo not drawn) | 0.19 | 125 | – | – | – | 7.08 | 57 | – | – | – | – | – | – | – | – | –
0.055 | 0.036 | 0.214 | CCN1CCCC1CN1C(=O)c2cccc3cc4ccccc4c(c23)C1=O (stereo not drawn) | 0.119 | 106 | – | – | – | 15.2 | 143 | – | – | – | – | – | – | – | – | –
0.051 | 0.051 | 0.089 | O=C1c2cccc3cc4ccccc4c(c23)C(=O)N1CCN1CCCCC1 | 0.178 | 92 | – | – | – | 10.4 | 13 | – | – | – | – | – | – | – | – | –
0.041 | 0.018 | 0.081 | O=C1c2cccc3cc4ccccc4c(c23)C(=O)N1CCNCCO | 0.067 | 52 | – | – | – | 0.943 | 18 | – | – | – | – | – | – | – | – | –
0.0118 | 0.0145 | 0.066 | O=C1c2cccc3cc4ccccc4c(c23)C(=O)N1CCN1CCCC1 | 0.039 | 33 | – | – | – | 0.92 | 28 | – | – | – | – | – | – | – | – | –
